For experiment [1], the system named is Mycobacterium tuberculosis. The experiment can be described thus: Antimicrobial activity against Mycobacterium tuberculosis H37Rv ATCC 27294 harboring pFCA-lux AB gene measured under aerobic condition after 8 days by luminescence analysis. Type of experiment: functional. The settings on record: H37Rv ATCC 27294, 192 h. An outline of the steps: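 MABA: replicating M. tb H37Rv exposed to compound aerobically for 8 days. […] Mean of at least two independent determinations ± SD.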

Experiment [2] deals with Mycobacterium tuberculosis. The experiment is described as follows: Antimicrobial activity against Mycobacterium tuberculosis H37Rv ATCC 27294 harboring pFCA-lux AB gene measured under anaerobic condition after 11 days by luminescence analysis. It is filed as functional. The settings on record: H37Rv ATCC 27294, 264 h. Summed up: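 LORA: luminescence-based low-oxygen-recovery assay on nonreplicating M. tb, 11-day anaerobic exposure. MIC is the mean of at least two independent determinations ± SD.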

Converted amounts (≈) assume the structure as drawn. A value given as a limit tells only on which side of the number the result lay.

The text below walks through data of ChEMBL document CHEMBL1944507, “Structure-activity relationships for amide-, carbamate-, and urea-linked analogues of the tuberculosis drug (6S)-2-nitro-6-{[4-(trifluoromethoxy)benzyl]oxy}-6,7-dihydro-5H-imidazo[2,1-b][1,3]oxazine (PA-824)” (J Med Chem, 2012).

As usually defined, the MIC is the lowest concentration found to suppress growth. High values mean a need for much substance, low ones inhibition by little substance. `O=C(N[C@@H]1COc2nc([N+](=O)[O-])cn2C1)c1ccc(OC(F)(F)F)cc1` had an MIC in experiment [1] of 1.8 µM (≈ 0.67 µg/mL).

On to `O=C(CN[C@@H]1COc2nc([N+](=O)[O-])cn2C1)Nc1ccc(OC(F)(F)F)cc1`, for which the MIC in experiment [1] turned out to be 0.7 µM (≈ 0.281 µg/mL); in experiment [2], 46 µM (≈ 18.5 µg/mL).

For the compound `O=C(N[C@@H]1COc2nc([N+](=O)[O-])cn2C1)Oc1ccc(OC(F)(F)F)cc1`, the results for the MIC in experiment [1] and in experiment [2] were > 64 µM and 64 µM (≈ 24.8 µg/mL), respectively.

As to `O=C(N[C@@H]1COc2nc([N+](=O)[O-])cn2C1)OCc1ccc(OC(F)(F)F)cc1`, the MIC in experiment [1] stood at 0.15 µM (≈ 0.0603 µg/mL); in experiment [2], 11 µM (≈ 4.43 µg/mL).

In the case of `O=C(Nc1ccc(OC(F)(F)F)cc1)N[C@@H]1COc2nc([N+](=O)[O-])cn2C1`, the MIC is 0.23 µM (≈ 0.0891 µg/mL) in experiment [1] and 4.2 µM (≈ 1.63 µg/mL) in experiment [2].

`O=C(N[C@@H]1COc2nc([N+](=O)[O-])cn2C1)OCc1ccc(-c2ccc(OC(F)(F)F)cc2)cc1`: the values for the MIC in experiment [1] and in experiment [2] were 0.11 µM (≈ 0.0526 µg/mL) and 5 µM (≈ 2.39 µg/mL), respectively.

As to `O=C(N[C@@H]1COc2nc([N+](=O)[O-])cn2C1)OCc1ccc(-c2ccc(C(F)(F)F)nc2)cc1`, the figures for the MIC in experiment [1] and in experiment [2] were 0.23 µM (≈ 0.107 µg/mL) and 4.7 µM (≈ 2.18 µg/mL), respectively.

For `O=C(N[C@@H]1COc2nc([N+](=O)[O-])cn2C1)OCc1ccc(-c2ccc(F)nc2)cc1`, the MIC in experiment [1] came to 0.34 µM (≈ 0.141 µg/mL); in experiment [2] it was 4.3 µM (≈ 1.78 µg/mL).

With `O=C(Nc1cccc(-c2ccc(C(F)(F)F)cc2)c1)N[C@@H]1COc2nc([N+](=O)[O-])cn2C1`, the MIC in experiment [1] came out at 0.035 µM (≈ 0.0157 µg/mL); in experiment [2], 3.6 µM (≈ 1.61 µg/mL).

For `O=C(Nc1cccc(-c2ccc(F)cc2)c1)N[C@@H]1COc2nc([N+](=O)[O-])cn2C1`, the MIC in experiment [1] came to 0.03 µM (≈ 0.0119 µg/mL); in experiment [2], 3.8 µM (≈ 1.51 µg/mL).

In the case of `O=C(Nc1cccc(-c2ccc(OC(F)(F)F)cc2)c1)N[C@@H]1COc2nc([N+](=O)[O-])cn2C1`, the minimum inhibitory concentration (MIC) in experiment [1] stood at 0.25 µM (≈ 0.116 µg/mL); in experiment [2], 5.8 µM (≈ 2.69 µg/mL).

With `O=C(Nc1cccc(-c2ccc(C(F)(F)F)nc2)c1)N[C@@H]1COc2nc([N+](=O)[O-])cn2C1`, the MIC in experiment [1] stood at 0.22 µM (≈ 0.0986 µg/mL); in experiment [2] it was 13 µM (≈ 5.83 µg/mL).

Turning to `O=C(Nc1cccc(-c2ccc(F)nc2)c1)N[C@@H]1COc2nc([N+](=O)[O-])cn2C1`, the MIC in experiment [1] was 0.23 µM (≈ 0.0916 µg/mL); in experiment [2], 15 µM (≈ 5.98 µg/mL).

Regarding `O=C(Nc1ccc(-c2ccc(C(F)(F)F)cc2)cc1)N[C@@H]1COc2nc([N+](=O)[O-])cn2C1`, the MIC in experiment [1] was 0.19 µM (≈ 0.085 µg/mL); in experiment [2], > 32 µM.

Regarding `O=C(Nc1ccc(-c2ccc(F)cc2)cc1)N[C@@H]1COc2nc([N+](=O)[O-])cn2C1`, the results for the MIC in experiment [1] and in experiment [2] were 1.3 µM (≈ 0.517 µg/mL) and 9.1 µM (≈ 3.62 µg/mL), respectively.

On to `O=C(Nc1ccc(-c2ccc(OC(F)(F)F)cc2)cc1)N[C@@H]1COc2nc([N+](=O)[O-])cn2C1`, for which the MIC in experiment [1] is 0.06 µM (≈ 0.0278 µg/mL); in experiment [2], 18 µM (≈ 8.34 µg/mL).

With `O=C(NCc1ccc(-c2ccc(OC(F)(F)F)cc2)cc1)N[C@@H]1COc2nc([N+](=O)[O-])cn2C1`, the MIC was determined as 1 µM (≈ 0.477 µg/mL) in experiment [1] and 32 µM (≈ 15.3 µg/mL) in experiment [2].

`O=C(NCc1ccc(-c2ccc(C(F)(F)F)nc2)cc1)N[C@@H]1COc2nc([N+](=O)[O-])cn2C1`: the MIC in experiment [1] was 0.4 µM (≈ 0.185 µg/mL); in experiment [2], > 32 µM.

Consider `O=C(Nc1cccc(-c2ccc(C(F)(F)F)cc2)c1)O[C@@H]1COc2nc([N+](=O)[O-])cn2C1`, for which the MIC in experiment [1] is 0.04 µM (≈ 0.0179 µg/mL); in experiment [2], 1 µM (≈ 0.448 µg/mL).

With `O=C(Nc1cccc(-c2ccc(F)cc2)c1)O[C@@H]1COc2nc([N+](=O)[O-])cn2C1`, the results for the MIC in experiment [1] and in experiment [2] were 0.027 µM (≈ 0.0108 µg/mL) and 1.5 µM (≈ 0.598 µg/mL), respectively.

Consider `O=C(Nc1cccc(-c2ccc(OC(F)(F)F)cc2)c1)O[C@@H]1COc2nc([N+](=O)[O-])cn2C1`, for which the results for the MIC in experiment [1] and in experiment [2] were 0.06 µM (≈ 0.0279 µg/mL) and 0.85 µM (≈ 0.395 µg/mL), respectively.

For `O=C(Nc1cccc(-c2ccc(C(F)(F)F)nc2)c1)O[C@@H]1COc2nc([N+](=O)[O-])cn2C1`, the MIC in experiment [1] was determined as 0.11 µM (≈ 0.0494 µg/mL); in experiment [2] it was 2.9 µM (≈ 1.3 µg/mL).

Take `O=C(Nc1cccc(-c2ccc(F)nc2)c1)O[C@@H]1COc2nc([N+](=O)[O-])cn2C1`: the MIC turned out to be 0.24 µM (≈ 0.0958 µg/mL) in experiment [1] and 5.8 µM (≈ 2.32 µg/mL) in experiment [2].

For `O=C(Nc1ccc(-c2ccc(C(F)(F)F)cc2)cc1)O[C@@H]1COc2nc([N+](=O)[O-])cn2C1`, the values for the MIC in experiment [1] and in experiment [2] were 0.055 µM (≈ 0.0247 µg/mL) and > 32 µM, respectively.

Turning to `O=C(Nc1ccc(-c2ccc(F)cc2)cc1)O[C@@H]1COc2nc([N+](=O)[O-])cn2C1`, the values for the MIC in experiment [1] and in experiment [2] were 1.3 µM (≈ 0.518 µg/mL) and 18 µM (≈ 7.17 µg/mL), respectively.

`O=C(Nc1ccc(-c2ccc(OC(F)(F)F)cc2)cc1)O[C@@H]1COc2nc([N+](=O)[O-])cn2C1`: the MIC in experiment [1] was 0.05 µM (≈ 0.0232 µg/mL); in experiment [2], > 32 µM.

`O=C(Nc1ccc(-c2ccc(C(F)(F)F)nc2)cc1)O[C@@H]1COc2nc([N+](=O)[O-])cn2C1`: the results for the MIC in experiment [1] and in experiment [2] were 0.25 µM (≈ 0.112 µg/mL) and 4.1 µM (≈ 1.84 µg/mL), respectively.

In the case of `O=C(Nc1ccc(-c2ccc(F)nc2)cc1)O[C@@H]1COc2nc([N+](=O)[O-])cn2C1`, the MIC in experiment [1] came out at 0.13 µM (≈ 0.0519 µg/mL); in experiment [2] it was 4.3 µM (≈ 1.72 µg/mL).
